In brackets after ≈: the same amount, converted by molar mass.
Test system: Vaccinia virus
Assay: In vitro minimum inhibitory concentration to inhibit VV-induced cytopathogenicity in PRK cells by 50%
Assay type: functional
Settings: Orthopoxvirus vaccinia
Outline: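 Antiviral read-out was virus-induced cytopathogenicity in primary rabbit kidney (PRK) cell cultures. The value is the compound concentration needed to reduce cytopathogenicity by 50%.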

Compound | MIC
Cn1c(N)nc2c(ncn2COCCO)c1=O | > 400 µg/mL
Cc1cn2c([O-])c3c(nc2n1)[n+](COCCO)cn3C | > 400 µg/mL
Cc1cn2c(O)c3ncn(COCCO)c3nc2n1 | > 400 µg/mL
Cc1cn2c(=O)c3ncn(COCCO)c3nc2n1C | > 400 µg/mL
CNc1nc(O)c2ncn(COCCO)c2n1 | > 400 µg/mL
Cn1c[n+](COCCO)c2nc(N)nc([O-])c21.O=S(=O)(O)O | > 400 µg/mL
Nc1nc2c(ncn2COCCO)c(=O)[nH]1 [ACYCLOVIR] | 150 µg/mL (≈ 666 µM)

Source: ChEMBL document CHEMBL1124149 (1988)
